Measurements from ChEMBL document CHEMBL2150936, “Anticancer activity of small amphipathic β²,²-amino acid derivatives” (Eur J Med Chem, 2012).

Assays:
MRC5 = assay: Cytotoxicity against human MRC5 cells after 4 hrs by MTT assay; assay type: cell-based; settings: MRC5, 4 h
Procedure, shortened: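 MRC-5 embryonic lung fibroblast monolayers in MEM with 10% FBS were seeded at 1 × 10^5 cells/ml, grown overnight, then medium was replaced with compound solution. Exposure was 4 h at 37 °C, 5% CO2, then MTT for 2 h. Formazan was dissolved in acidic isopropanol (0.04 N HCl) and absorbance read at 590 nm. Background-corrected viability was taken relative to medium-only control, with Triton X-100 as positive control.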

Ramos [1] = assay: Selectivity index, ratio of EC50 for human MRC5 cells to IC50 for human Ramos cells; assay type: functional
Procedure, shortened: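 Ramos cells were seeded at 4 × 10^5 cells/ml in serum-free RPMI-1640, and compounds in RPMI-1640 were added at once. MRC-5 fibroblasts were seeded at 1 × 10^5 cells/ml in MEM with 10% FBS, grown overnight, and the medium was then replaced with compound. Both were incubated 4 h at 37 °C, 5% CO2, then given MTT for 2 h. Formazan was dissolved in acidic isopropanol and read at 590 nm. Survival was expressed relative to the untreated medium control. SI = MRC-5 EC50 / Ramos IC50.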

Ramos [2] = assay: Cytotoxicity against human Ramos cells after 4 hrs by MTT assay; assay type: functional, cell-based
Procedure, shortened: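 Ramos Burkitt's lymphoma cells, kept in suspension in RPMI 1640 with 10% FBS, were seeded at 4 × 10^5 cells/ml in serum-free RPMI 1640. Compounds in RPMI-1640 were added immediately, then 4 h at 37 °C, 5% CO2. MTT was added for a further 2 h, formazan dissolved in acidic isopropanol (0.04 N HCl), and A590 read. Survival was calculated against untreated medium control; 1% Triton X-100 served as positive control.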

[3] = Hemolytic activity in human RBC assessed as hemoglobin release; assay type: ADME, cell-based, Erythrocyte
Procedure, shortened: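 Heparinized human blood was washed three times in PBS pre-warmed to 37 °C to remove plasma. Compounds were dissolved in PBS and mixed with the RBCs to a final 1% v/v erythrocytes. Samples were incubated for 1 h at 37 °C with agitation, then centrifuged. Hemoglobin release was read at 405 nm, relative to 0.1% v/v Triton X-100 (positive control) and PBS (negative control).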

Ramos [4] = assay: Selectivity index, ratio of EC50 for human RBC to IC50 for human Ramos cells; assay type: functional
Procedure, shortened: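 Ramos IC50 came from a 4 h MTT assay: cells at 4 × 10^5 cells/ml in serum-free RPMI-1640, compounds added at once, 37 °C, 2 h MTT, read at 590 nm. RBC EC50 came from hemoglobin release at 405 nm: 1% v/v washed human erythrocytes in PBS, 1 h at 37 °C, Triton X-100 reference. SI = RBC EC50 / Ramos IC50.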

[5] = Homo sapiens, Erythrocyte, read-out: EC50

Row | SMILES | EC50 (MRC5) [µM] | Selectivity Index (Ramos [1]) | IC50 (Ramos [2]) [µM] | EC50 ([3]; erythrocyte) | Selectivity Index (Ramos [4]) | EC50 [3, 5] [µM]
1 | N=C(N)NCCCNC(=O)C(CNC(=N)N)(Cc1ccc2ccccc2c1)Cc1ccc2ccccc2c1 | 760 | 9.6 | 79 | ND(Insoluble) | – | –
2 | CN(C)CCNC(=O)C(CN)(Cc1ccc(C(F)(F)F)cc1)Cc1ccc(C(F)(F)F)cc1 | 47 | 4.1 | 11.4 | – | 41 | –
3 | CN(C)CCN1CCN(C(=O)C(CN)(Cc2ccc(C(F)(F)F)cc2)Cc2ccc(C(F)(F)F)cc2)CC1 | 69 | 3.6 | 19 | – | 58 | 1120
4 | N=C(N)NCCCNC(=O)C(CNC(=N)N)(Cc1ccc(C(F)(F)F)cc1)Cc1ccc(C(F)(F)F)cc1 | 171 | 2.2 | 78 | ND(Insoluble) | – | –
5 | CC(C)(C)c1ccc(CC(CN)(Cc2ccc(C(C)(C)C)cc2)C(=O)N[C@@H](CCCNC(=N)N)C(N)=O)cc1 | 158 | 1.2 | 136 | – | >4.8 | > 654
6 | CN(C)CCN1CCN(C(=O)C(CN)(Cc2ccc(C(C)(C)C)cc2)Cc2ccc(C(C)(C)C)cc2)CC1 | 12 | 2.3 | 5.2 | – | 65 | 337
7 | CN(C)CCOC(=O)C(CN)(Cc1ccc(C(C)(C)C)cc1)Cc1ccc(C(C)(C)C)cc1 | 90 | 2.9 | 31 | – | 1.7 | 52
8 | N=C(N)NCCC[C@H](NC(=O)C(CN)(Cc1ccc(C(F)(F)F)cc1)Cc1ccc(C(F)(F)F)cc1)C(N)=O | > 634 | – | > 254 | – | – | 990
9 | CN1CCN(C(=O)C(CN)(Cc2ccc(C(F)(F)F)cc2)Cc2ccc(C(F)(F)F)cc2)CC1 | 182 | 6.7 | 27 | – | 19.6 | 526
10 | NCCCNC(=O)C(CN)(Cc1ccc2ccccc2c1)Cc1ccc2ccccc2c1 | 6.6 | 1.5 | 4.3 | – | 104 | 447
11 | NCCCNC(=O)C(CN)(Cc1ccc(C(F)(F)F)cc1)Cc1ccc(C(F)(F)F)cc1 | 30 | 2.8 | 11 | – | 72 | 790
12 | CN(C)CCNC(=O)C(CN)(Cc1ccc(C(C)(C)C)cc1)Cc1ccc(C(C)(C)C)cc1 | 49 | 1.8 | 28 | – | 9.8 | –
13 | CN1CCN(C(=O)C(CN)(Cc2ccc(C(C)(C)C)cc2)Cc2ccc(C(C)(C)C)cc2)CC1 | 16.6 | 2.7 | 6.1 | – | 57 | 349
14 | CC(C)(C)c1ccc(CC(CNC(=N)N)(Cc2ccc(C(C)(C)C)cc2)C(=O)NCCCNC(=N)N)cc1 | 64 | 1 | 63 | ND(Insoluble) | – | –
15 | CC(C)(C)c1ccc(CC(CN)(Cc2ccc(C(C)(C)C)cc2)C(=O)NCCN)cc1 | 6.1 | 0.6 | 10.6 | – | 1.7 | 18
16 | N=C(N)NCCC[C@H](NC(=O)C(CN)(Cc1ccc2ccccc2c1)Cc1ccc2ccccc2c1)C(N)=O | 552 | 5.2 | 107 | – | 4 | 425
17 | CN1CCN(C(=O)C(CN)(Cc2ccc3ccccc3c2)Cc2ccc3ccccc3c2)CC1 | 41 | 2.9 | 14 | – | 22 | –
18 | CN(C)CCOC(=O)C(CN)(Cc1ccc(C(F)(F)F)cc1)Cc1ccc(C(F)(F)F)cc1 | 8.2 | 3.6 | 2.3 | – | 190 | 437
19 | CC(C)(C)c1ccc(CC(CN)(Cc2ccc(C(C)(C)C)cc2)C(=O)NCCCN)cc1 | 35 | 2.4 | 14.4 | – | 17.6 | 254
20 | CN(C)CCOC(=O)C(CN)(Cc1ccc2ccccc2c1)Cc1ccc2ccccc2c1 | 12.7 | 4.1 | 3.1 | – | 148 | 458
21 | CN(C)CCNC(=O)C(CN)(Cc1ccc2ccccc2c1)Cc1ccc2ccccc2c1 | 4.9 | 0.7 | 6.6 | – | 33 | 217
22 | NCCNC(=O)C(CN)(Cc1ccc(C(F)(F)F)cc1)Cc1ccc(C(F)(F)F)cc1 | 17.8 | 2.5 | 7.1 | – | 60 | –
23 | CN(C)CCN1CCN(C(=O)C(CN)(Cc2ccc3ccccc3c2)Cc2ccc3ccccc3c2)CC1 | 18.5 | 2.6 | 7.2 | – | 57 | 409
